Results as given in ChEMBL document CHEMBL1156136, “Hypoxia-activated prodrugs: substituent effects on the properties of nitro seco-1,2,9,9a-tetrahydrocyclopropa[c]benz[e]indol-4-one (nitroCBI) prodrugs of DNA minor groove alkylating agents” (J Med Chem, 2009).

What was measured:
HT-29 [1] = assay: Hypoxic cytotoxicity ratio, IC50 for human HT-29 cells in oxic condition to IC50 for human HT-29 cells in hypoxic condition; format: functional
In short: (§1)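 Log-phase monolayers exposed to drug for 4 h under aerobic (20% O2) or anoxic (<20 ppm O2) conditions, then sulforhodamine B staining 5 days later. IC50 interpolated as concentration lowering cell density to 50% of same-plate controls. HCR = IC50(oxic)/IC50(hypoxic), mean of intraexperiment ratios. A549 P450R line is a stable transfectant with 9-fold higher cytochrome c reduction rate than parent.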

HT-29 [2] = assay: Cytotoxicity against human HT-29 cells in hypoxic condition after 4 hrs by sulforhodamine B assay; format: functional, cell-based; settings: HT-29, 4 h; in short: as §1
HT-29 [3] = assay: Cytotoxicity against human HT-29 cells in oxic condition after 4 hrs by sulforhodamine B assay; format: functional, cell-based; settings: HT-29, 4 h; in short: as §1
SK-OV-3 [4] = assay: Cytotoxicity against human SKOV3 cells in oxic condition after 4 hrs by sulforhodamine B assay; format: functional, cell-based; settings: SK-OV-3, 4 h; in short: as §1
SK-OV-3 [5] = assay: Hypoxic cytotoxicity ratio, IC50 for human SKOV3 cells in oxic condition to IC50 for human SKOV3 cells in hypoxic condition; format: functional; in short: as §1
SK-OV-3 [6] = assay: Cytotoxicity against human SKOV3 cells in hypoxic condition after 4 hrs by sulforhodamine B assay; format: functional, cell-based; settings: SK-OV-3, 4 h; in short: as §1

Structure (SMILES) | Ratio IC50 (HT-29 [1]) | IC50 (HT-29 [2]) | IC50 (HT-29 [3]) | IC50 (SK-OV-3 [4]) | Ratio IC50 (SK-OV-3 [5]) | IC50 (SK-OV-3 [6])
COc1cc2cc(C(=O)N3CC(CCl)c4c3cc([N+](=O)[O-])c3ccc(S(C)(=O)=O)cc43)[nH]c2c(OC)c1OC (configuration not stated) | 2.5 | 7.2 nM | 14000 nM | 11000 nM | 4.2 | 3.9 nM
CN(C)CCOc1ccc2[nH]c(C(=O)N3CC(CCl)c4c3cc([N+](=O)[O-])c3c([N+](=O)[O-])cccc43)cc2c1 (configuration not stated) | 2.2 | 1.3 nM | 2800 nM | 4100 nM | 2.9 | 1.4 nM
COC(=O)c1ccc2c3c(cc([N+](=O)[O-])c2c1)N(C(=O)c1cc2cc(OCCN(C)C)ccc2[nH]1)CC3CCl (configuration not stated) | 1.2 | – | 320 nM | 440 nM | 1.9 | –
CN(C)CCOc1ccc2[nH]c(C(=O)N3CC(CCl)c4c3cc([N+](=O)[O-])c3cc([N+](=O)[O-])ccc43)cc2c1 (configuration not stated) | 9.6 | 0.093 nM | 890 nM | 1100 nM | 9.3 | 0.12 nM
CC(=O)c1cccc2c3c(cc([N+](=O)[O-])c12)N(C(=O)c1cc2cc(OCCN(C)C)ccc2[nH]1)CC3CCl (configuration not stated) | 5.2 | 35 nM | 200 nM | 640 nM | 12 | 52 nM
CN(C)CCOc1ccc2[nH]c(C(=O)N3CC(CCl)c4c3cc([N+](=O)[O-])c3cc(S(C)(=O)=O)ccc43)cc2c1 (configuration not stated) | 4 | 0.27 nM | 970 nM | 1300 nM | 11 | 0.12 nM
CN(C)CCOc1ccc2[nH]c(C(=O)N3CC(CCl)c4c3cc(N)c3cc(C(N)=O)ccc43)cc2c1 (configuration not stated) | 1.4 | 48 nM | 61000 nM | 13000 nM | 1 | 13 nM
COC(=O)c1ccc2c([N+](=O)[O-])cc3c(c2c1)C(CCl)CN3C(=O)c1cc2cc(OCCN(C)C)ccc2[nH]1 (configuration not stated) | 1.6 | – | 550 nM | 520 nM | 2.4 | –
CN(C)CCOc1ccc2[nH]c(C(=O)N3CC(CCl)c4c3cc([N+](=O)[O-])c3c(C(N)=O)cccc43)cc2c1 (configuration not stated) | 43 | 1.5 nM | 23000 nM | 50000 nM | 18 | 3.2 nM
CN(C)CCOc1ccc2[nH]c(C(=O)N3CC(CCl)c4c3cc([N+](=O)[O-])c3cccc([N+](=O)[O-])c43)cc2c1 (configuration not stated) | 1.3 | – | 1400 nM | 1200 nM | 1.5 | –
COc1cc2cc(C(=O)N3CC(CCl)c4c3cc([N+](=O)[O-])c3cc(C(C)=O)ccc43)[nH]c2c(OC)c1OC (configuration not stated) | 5.2 | 0.93 nM | 4100 nM | 5100 nM | 19 | 0.44 nM
COc1cc2cc(C(=O)N3CC(CCl)c4c3cc(N)c3cc(S(C)(=O)=O)ccc43)[nH]c2c(OC)c1OC (configuration not stated) | 0.86 | 36 nM | 32000 nM | 32000 nM | 1.2 | 25 nM
COc1cc2cc(C(=O)N3CC(CCl)c4c3cc([N+](=O)[O-])c3cc(S(N)(=O)=O)ccc43)[nH]c2c(OC)c1OC (configuration not stated) | 3.6 | 12 nM | 43000 nM | 37000 nM | 10 | 3.7 nM
COC(=O)c1ccc2c3c(cc([N+](=O)[O-])c2c1)N(C(=O)c1cc2cc(OC)c(OC)c(OC)c2[nH]1)CC3CCl (configuration not stated) | 3.2 | 0.81 nM | 1900 nM | 1100 nM | 4 | 0.51 nM
COc1cc2cc(C(=O)N3CC(CCl)c4c3cc([N+](=O)[O-])c3c(C(C)=O)cccc43)[nH]c2c(OC)c1OC (configuration not stated) | 2 | 0.33 nM | 680 nM | 500 nM | 3.4 | 0.14 nM
CN(C)CCOc1ccc2[nH]c(C(=O)N3CC(CCl)c4c3cc([N+](=O)[O-])c3ccc(C#N)cc43)cc2c1 (configuration not stated) | 1.4 | 1200 nM | 1400 nM | 1200 nM | 1.5 | 880 nM
COc1cc2cc(C(=O)N3CC(CCl)c4c3cc(N)c3cc(C(N)=O)ccc43)[nH]c2c(OC)c1OC (configuration not stated) | 2.3 | 28 nM | 59000 nM | 34000 nM | 1.2 | 27 nM
CN(C)CCOc1ccc2[nH]c(C(=O)N3CC(CCl)c4c3cc([N+](=O)[O-])c3ccc(S(N)(=O)=O)cc43)cc2c1 (configuration not stated) | 26 | – | 9000 nM | 4900 nM | 21 | –
CC(=O)c1ccc2c3c(cc([N+](=O)[O-])c2c1)N(C(=O)c1cc2cc(OCCN(C)C)ccc2[nH]1)CC3CCl (configuration not stated) | 1.5 | – | 170 nM | 640 nM | 4 | –

Structure (SMILES) | Ratio IC50 (HT-29 [1]) | IC50 (HT-29 [2]) | IC50 (HT-29 [3]) | IC50 (SK-OV-3 [4]) | Ratio IC50 (SK-OV-3 [5]) | IC50 (SK-OV-3 [6])
COc1cc2cc(C(=O)N3CC(CCl)c4c3cc([N+](=O)[O-])c3c([N+](=O)[O-])cccc43)[nH]c2c(OC)c1OC (configuration not stated) | – | > 20 nM | > 20000 nM | > 20000 nM | – | > 20 nM
COC(=O)c1ccc2c3c(cc(N)c2c1)N(C(=O)c1cc2cc(OCCN(C)C)ccc2[nH]1)CC3CCl (configuration not stated) | 1.7 | 5.7 nM | 8600 nM | 7700 nM | 0.91 | 8.3 nM
COc1cc2cc(C(=O)N3CC(CCl)c4c3cc([N+](=O)[O-])c3ccccc43)[nH]c2c(OC)c1OC (configuration not stated) | 2.5 | 1.6 nM | 3400 nM | 4200 nM | 2.8 | 1.7 nM
CC(=O)c1ccc2c([N+](=O)[O-])cc3c(c2c1)C(CCl)CN3C(=O)c1cc2cc(OCCN(C)C)ccc2[nH]1 (configuration not stated) | 1.1 | – | 150 nM | 200 nM | 1.3 | –
CN(C)CCOc1ccc2[nH]c(C(=O)N3CC(CCl)c4c3cc([N+](=O)[O-])c3ccc(C(N)=O)cc43)cc2c1 (configuration not stated) | 22 | – | 2800 nM | 3400 nM | 34 | –
COc1cc2cc(C(=O)N3CC(CCl)c4c3cc([N+](=O)[O-])c3cc([N+](=O)[O-])ccc43)[nH]c2c(OC)c1OC (configuration not stated) | 12 | 1300 nM | 14000 nM | 16000 nM | 70 | 240 nM
COc1cc2cc(C(=O)N3CC(CCl)c4c3cc([N+](=O)[O-])c3ccc(S(N)(=O)=O)cc43)[nH]c2c(OC)c1OC (configuration not stated) | 1.9 | 14 nM | 24000 nM | 12000 nM | 2.6 | 4.9 nM
CN(C)CCOc1ccc2[nH]c(C(=O)N3CC(CCl)c4c3cc(N)c3cc(S(C)(=O)=O)ccc43)cc2c1 (configuration not stated) | 1.6 | 7.3 nM | 11000 nM | 14000 nM | 1.7 | 8.2 nM
CN(C)CCOc1ccc2[nH]c(C(=O)N3CC(CCl)c4c3cc([N+](=O)[O-])c3cc(C#N)ccc43)cc2c1 (configuration not stated) | – | 0.43 nM | 700 nM | 810 nM | – | 0.19 nM
CN(C)CCOc1ccc2[nH]c(C(=O)N3CC(CCl)c4c3cc(N)c3ccccc43)cc2c1 (configuration not stated) | 1.3 | 3.5 nM | 5000 nM | 6800 nM | 0.97 | 6.6 nM
CN(C)CCOc1ccc2[nH]c(C(=O)N3CC(CCl)c4c3cc(N)c3cc(S(N)(=O)=O)ccc43)cc2c1 (configuration not stated) | 1.8 | 23 nM | 35000 nM | 23000 nM | 1.4 | 16 nM
COc1cc2cc(C(=O)N3CC(CCl)c4c3cc([N+](=O)[O-])c3cc(C#N)ccc43)[nH]c2c(OC)c1OC (configuration not stated) | 2.5 | 2400 nM | 5300 nM | 6400 nM | 13 | 1000 nM
COc1cc2cc(C(=O)N3CC(CCl)c4c3cc(N)c3cc(S(N)(=O)=O)ccc43)[nH]c2c(OC)c1OC (configuration not stated) | 1.1 | 91 nM | 86000 nM | 41000 nM | 1.3 | 33 nM
COc1cc2cc(C(=O)N3CC(CCl)c4c3cc(N)c3ccc(S(C)(=O)=O)cc43)[nH]c2c(OC)c1OC (configuration not stated) | 1 | 28 nM | 25000 nM | 19000 nM | 1.4 | 14 nM
CC(=O)c1ccc2c3c(cc(N)c2c1)N(C(=O)c1cc2cc(OCCN(C)C)ccc2[nH]1)CC3CCl (configuration not stated) | 1.5 | 5.6 nM | 7600 nM | 11000 nM | 1.4 | 8.2 nM
CN(C)CCOc1ccc2[nH]c(C(=O)N3CC(CCl)c4c3cc([N+](=O)[O-])c3c(S(N)(=O)=O)cccc43)cc2c1 (configuration not stated) | 2.3 | 1200 nM | 2700 nM | 3700 nM | 4.6 | 800 nM
CN(C)CCOc1ccc2[nH]c(C(=O)N3CC(CCl)c4c3cc([N+](=O)[O-])c3cc(C(N)=O)ccc43)cc2c1 (configuration not stated) | – | – | 4100 nM | 3900 nM | – | –
CN(C)CCOc1ccc2[nH]c(C(=O)N3CC(CCl)c4c3cc([N+](=O)[O-])c3ccccc43)cc2c1 (configuration not stated) | – | 0.48 nM | 470 nM | 1400 nM | – | 0.87 nM
CN(C)CCOc1ccc2[nH]c(C(=O)N3CC(CCl)c4c3cc([N+](=O)[O-])c3ccc(S(C)(=O)=O)cc43)cc2c1 (configuration not stated) | 1.2 | – | 980 nM | 1900 nM | 2.7 | –
